Results from ChEMBL document CHEMBL5584326, “Second-generation piperazine derivatives as promising radiation countermeasures” (RSC Med Chem, 2024).

What was measured:
[1] = test system: Jurkat; assay: Cytotoxicity against human Jurkat cells assessed as reduction in cell viability at 100 uM measured after 48 hrs by WST-1 assay; type: toxicity, cell-based
In short: (§1)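 Cells kept at 37 °C in humidified 5% CO2, adherent lines under 10 passages, suspension lines under 20, exponential phase. Seeded at 1–50 × 10^3 cells per well, settled overnight, then a single 48 h exposure at 100 μM final. WST-1 read at 440 nm. Proliferation given as % of 0.1% DMSO mock control, mean of three independent experiments.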

[2] = test system: MOLT-4; assay: Cytotoxicity against human MOLT-4 cells assessed as reduction in cell viability at 100 uM measured after 48 hrs by WST-1 assay; type: toxicity, cell-based; details: molt-4, 48 h; in short: as §1
[3] = test system: A549; assay: Cytotoxicity against human A549 cells assessed as reduction in cell viability at 100 uM measured after 48 hrs by WST-1 assay; type: toxicity, cell-based; details: a549, 48 h; in short: as §1
[4] = test system: HT-29; assay: Cytotoxicity against human HT-29 cells assessed as reduction in cell viability at 100 uM measured after 48 hrs by WST-1 assay; type: toxicity, cell-based; details: ht-29, 48 h; in short: as §1
[5] = test system: PANC-1; assay: Cytotoxicity against human PANC-1 cells assessed as reduction in cell viability at 100 uM measured after 48 hrs by WST-1 assay; type: toxicity, cell-based; details: panc-1, 48 h; in short: as §1
[6] = test system: MCF7; assay: Cytotoxicity against human MCF7 cells assessed as reduction in cell viability at 100 uM measured after 48 hrs by WST-1 assay; type: toxicity, cell-based; details: mcf7, 48 h; in short: as §1
[7] = test system: SAOS-2; assay: Cytotoxicity against human SAOS-2 cells assessed as reduction in cell viability at 100 uM measured after 48 hrs by WST-1 assay; type: toxicity, cell-based; details: saos-2, 48 h; in short: as §1
[8] = test system: MRC5; assay: Cytotoxicity against human MRC5 cells assessed as reduction in cell viability at 100 uM measured after 48 hrs by WST-1 assay; type: toxicity, cell-based; details: mrc5, 48 h; in short: as §1
[9] = Cytotoxicity against human PBMC assessed as optimal non-toxic concentration required to show >=90 to 100% cell viability measured after 48 hrs by MTS assay; type: toxicity, cell-based; details: read-out: Activity
In short: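 PBMCs from a healthy donor were isolated on Histopaque-1077 and cultured in RPMI 1640 with 20% inactivated FBS. About 5×10^4 cells per well were exposed 48 h at 37 °C, 5% CO2 to 10–1000 μM. MTS was added 4 h before reading at 490 nm, blank subtracted, untreated control set to 100%. Concentration taken as viability ≥90% and not below control (P 0.05), mean of ≥3 measurements.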

[10] = test system: Blood; assay: Radioprotective activity against 3 Gy gamma radiation-induced DNA damage in human whole blood assessed as reduction in number of dicentric chromosomes per cell by measuring radioprotection factor at 1000 uM preincubated for 1 hr followed by 3 Gy gamma irradiation and measured after 48 hrs by giemsa staining based microscopic analysis relative to control; type: functional; details: time 49 hrs
In short: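 Heparinized whole blood from healthy male donors, 60 min compound pre-exposure, then single 3 Gy 60Co gamma dose at 0.6 Gy/min. After 30 min at 37 °C, cultured in RPMI 1640 with 20% FBS and 2% PHA. Colcemid 0.25 μg/ml added at 48 h, harvest at 50 h, KCl hypotonic, methanol:acetic acid fixation, 5% Giemsa. Automated metaphase scoring. RF = […].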

[11] = Cytotoxicity against human PBMC assessed as reduction in cell viability at 20 uM measured after 48 hrs by MTS assay; type: toxicity, cell-based
In short: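 PBMCs isolated from whole blood of a healthy donor by Histopaque-1077 density centrifugation, cultured in RPMI 1640 GlutaMAX with 20% inactivated FBS and penicillin/streptomycin. About 5×10^4 cells/well exposed to 10–1000 μM for 48 h at 37 °C, 5% CO2. MTS added 4 h before reading absorbance at 490 nm, cell-free medium blank subtracted. Untreated control set as 100%; mean of ≥3 independent measurements.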

SMILES | Activity [1] | Activity [2] | Activity [3] | Activity [4] | Activity [5] | Activity [6] | Activity [7] | Activity [8] | MNTC at 48 h [9] | PI [10] | Activity [11]
OCCN1CCN(CC(O)COc2ccc(F)cc2)CC1 (stereo not drawn) | Non-Toxic | Non-Toxic | Non-Toxic | Non-Toxic | Non-Toxic | Non-Toxic | Non-Toxic | Non-Toxic | 1000 µM | 1.53 | 
OCCN1CCN(CC(O)COc2cc(Cl)c(Cl)cc2Cl)CC1 (stereo not drawn) | Toxic | Toxic | Toxic | Toxic | Toxic | Toxic | Toxic | Toxic |  |  | 
O=[N+]([O-])c1cc(OCC(O)CN2CCN(CCO)CC2)ccc1Cl (stereo not drawn) | Non-Toxic | Non-Toxic | Non-Toxic | Non-Toxic | Non-Toxic | Non-Toxic | Non-Toxic | Non-Toxic | 200 µM |  | 
NCCCNCCSP(=O)(O)O [AMIFOSTINE] |  |  |  |  |  |  |  |  | 10 µM |  | Toxic
OCCN1CCN(CC(O)COc2cccc(Cl)c2)CC1 (stereo not drawn) | Non-Toxic | Non-Toxic | Non-Toxic | Non-Toxic | Non-Toxic | Non-Toxic | Non-Toxic | Non-Toxic | 500 µM |  | 
OCCN1CCN(CC(O)COc2ccc(Oc3ccc(F)cc3)cc2)CC1 (stereo not drawn) | Toxic | Toxic | Toxic | Toxic | Toxic | Toxic | Toxic | Toxic |  |  | 
COc1cc([N+](=O)[O-])ccc1OCC(O)CN1CCN(CCO)CC1 (stereo not drawn) | Non-Toxic | Non-Toxic | Non-Toxic | Non-Toxic | Non-Toxic | Non-Toxic | Non-Toxic | Non-Toxic | 500 µM |  | 
COc1ccc(OCC(O)CN2CCN(CCO)CC2)c([N+](=O)[O-])c1 (stereo not drawn) | Non-Toxic | Non-Toxic | Non-Toxic | Non-Toxic | Non-Toxic | Non-Toxic | Non-Toxic | Non-Toxic | 500 µM |  | 
O=[N+]([O-])c1ccc(OCC(O)CN2CCN(CCO)CC2)c(F)c1 (stereo not drawn) | Non-Toxic | Non-Toxic | Non-Toxic | Non-Toxic | Non-Toxic | Non-Toxic | Non-Toxic | Non-Toxic | 500 µM |  | 
